Laboratory results: ChEMBL document CHEMBL5576156, “New pyrazole-pyridazine hybrids as selective COX-2 inhibitors: design, synthesis, molecular docking, in silico studies and investigation of their anti-inflammatory potential by evaluation of TNF-α, IL-6, PGE-2 and NO in LPS-induced RAW264.7 macrophages” (RSC Med Chem, 2024)

Key:
Rattus norvegicus = test: Antiinflammatory activity against carrageenin-induced rat paw edema at 10 mg/kg, po pretreated with carrageenin for 1 hr followed by compound addition and measured after 3 hrs; format: functional
[1] = target: T1, Prostaglandin G/H synthase 2 (Homo sapiens) (UniProt P35354); test: Inhibition of COX-2 in human whole blood at 8 uM incubated for 24 hrs by immunoassay relative to control; format: tissue-based
T1 sequence (whole entry): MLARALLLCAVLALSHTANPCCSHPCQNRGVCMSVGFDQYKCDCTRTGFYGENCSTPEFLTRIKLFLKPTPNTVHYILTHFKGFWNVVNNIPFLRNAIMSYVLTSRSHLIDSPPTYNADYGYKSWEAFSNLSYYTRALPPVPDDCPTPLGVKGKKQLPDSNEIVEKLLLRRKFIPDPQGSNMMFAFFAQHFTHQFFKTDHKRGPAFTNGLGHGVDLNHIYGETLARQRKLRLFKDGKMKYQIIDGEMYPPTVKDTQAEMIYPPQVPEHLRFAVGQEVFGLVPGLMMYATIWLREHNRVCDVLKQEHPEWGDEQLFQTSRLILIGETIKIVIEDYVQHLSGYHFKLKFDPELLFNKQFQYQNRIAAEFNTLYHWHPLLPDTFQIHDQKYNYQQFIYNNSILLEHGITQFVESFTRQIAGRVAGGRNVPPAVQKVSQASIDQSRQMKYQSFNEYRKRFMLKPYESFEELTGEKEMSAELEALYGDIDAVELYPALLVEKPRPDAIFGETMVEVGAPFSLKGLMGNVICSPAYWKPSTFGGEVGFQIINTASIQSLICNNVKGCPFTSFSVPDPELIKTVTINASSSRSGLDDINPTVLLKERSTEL

RAW264.7 [2] = test: Antiinflammatory activity against LPS induced mouse RAW264.7 cells assessed as decrease in TNFalpha production at 50 uM after 24 hrs by ELISA; format: functional; set-up: scale not given: the % may be the effect or the level left
In short: (§1)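 RAW264.7 cells seeded at 5 × 10^3 per well and held 24 h at 37 °C, 5% CO2. Test compound given at 50 μM together with LPS 1 μg mL−1. Untreated cells were the blank, and LPS + DMSO (0.1% v/v final) was the negative control. IL-6, PGE-2 and TNF-α in the medium were measured by ELISA kits 24 h after treatment.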

RAW264.7 [3] = test: Antiinflammatory activity against LPS induced mouse RAW264.7 cells assessed as decrease in IL6 production at 50 uM after 24 hrs by ELISA; format: functional; set-up: scale not given: the % may be the effect or the level left; in short: as §1
RAW264.7 [4] = test: Antiinflammatory activity against LPS induced mouse RAW264.7 cells assessed as decrease in PGE2 production at 50 uM after 24 hrs by ELISA; format: functional; set-up: scale not given: the % may be the effect or the level left; in short: as §1
RAW264.7 [5] = test: Antiinflammatory activity in LPS-induced mouse RAW264.7 cells assessed as inhibition of NO production at 20 uM pretreated for 2 hrs followed by LPS stimulation and measured after 24 hrs by Griess reagent based assay; format: functional; set-up: scale not given: the % may be the effect or the level left; details: time 26 hrs
In short: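 RAW264.7 cells pretreated with compound for 2 h, then stimulated with LPS 1 μg mL−1 for 24 h. Culture medium was mixed 1:1 with Griess reagent and held 10 min at room temperature. Absorbance at 540 nm was read as the NO indicator.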

How did the Activity (Rattus norvegicus) turn out when Cc1cc(C)n(-c2ccc(=O)n(CC(=O)NCc3ccccc3)n2)n1 was run?
Its Activity is 84%.

Cc1ccc(-c2cc(C(F)(F)F)nn2C2=NNC(Cl)C=C2)cc1 (stereo unspecified) was tested. Which inhibition [1] did it give?
Its inhibition is 78%.

Which Activity (RAW264.7 [2]) does the source give for COc1cc(/C=N/C2=NNC(=O)C2c2ccc(Cl)nn2)cc(OC)c1OC (stereo unspecified) here?
Its Activity is 48%.

What about the Activity (RAW264.7 [3]) of the same compound?
Its Activity is 62%.

And the Activity (RAW264.7 [4])?
Its Activity is 44%.

Which Activity (RAW264.7 [2]) does the source give for COc1cc(/C=N/C2=NN=C(N)C2c2ccc(Cl)nn2)cc(OC)c1OC (stereo unspecified) here?
Its Activity is 70%.

What about the Activity (RAW264.7 [3]) of the same compound?
Its Activity is 78%.

And the Activity (RAW264.7 [4])?
The Activity was 64%.

What about the Activity (RAW264.7 [5]) of the same compound?
Its Activity is 70%.

For Cc1ccc(-c2cc(C(F)(F)F)nn2-c2ccc(S(N)(=O)=O)cc2)cc1 [CELECOXIB], which Activity (RAW264.7 [2]) is on record?
Its Activity is 75%.

What about the Activity (RAW264.7 [3]) of the same compound?
Its Activity is 83%.

What about the Activity (RAW264.7 [4]) of the same compound?
Its Activity is 69%.

How did the Activity (RAW264.7 [2]) turn out when NC1=NN=C(/N=C/c2ccc(Br)cc2)C1c1ccc(Cl)nn1 (stereo unspecified) was run?
The Activity was 65%.

And the Activity (RAW264.7 [3])?
The Activity was 65%.

And the Activity (RAW264.7 [4])?
The Activity was 60%.

And the Activity (RAW264.7 [5])?
Its Activity is 53%.
